Reference: ChEMBL document CHEMBL1154853, “New 1,3-oxazolo[4,5-c]quinoline derivatives: synthesis and evaluation of antibacterial and antituberculosis properties” (2010)
Converted amounts (≈) assume the structure as drawn.

Experiments:
Assay type in all cases: functional
Klebsiella pneumoniae [1] = assay: Antimicrobial activity against Klebsiella pneumoniae after 16 to 18 hrs by serial dilution method
Outline: (§1)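 Tube broth dilution: serial drug dilutions in Mueller Hinton broth, pH adjusted to 5.0 with phosphate buffer. A standardized bacterial suspension was inoculated and incubated 16-18 h at 37 °C. MIC was read as the lowest drug concentration with no visible growth. Ciprofloxacin served as the reference.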

Escherichia coli [2] = assay: Antimicrobial activity against Escherichia coli […] at MIC after 3 to 4 days by disc diffusion method
Staphylococcus aureus [3] = assay: Antimicrobial activity against Staphylococcus aureus […] at MIC after 3 to 4 days by disc diffusion method
Pseudomonas aeruginosa [4] = assay: Antimicrobial activity against Pseudomonas aeruginosa ATTC 27853 after 16 to 18 hrs by serial dilution method; outline: as §1
Klebsiella pneumoniae [5] = assay: Antimicrobial activity against Klebsiella pneumoniae at MIC after 3 to 4 days by disc diffusion method
Escherichia coli [6] = assay: Antimicrobial activity against Escherichia coli […] after 16 to 18 hrs by serial dilution method; outline: as §1
Pseudomonas aeruginosa [7] = assay: Antimicrobial activity against Pseudomonas aeruginosa ATTC 27853 at MIC after 3 to 4 days by disc diffusion method
Staphylococcus aureus [8] = assay: Antimicrobial activity against Staphylococcus aureus […] after 16 to 18 hrs by serial dilution method; outline: as §1
[9] = test system: Mycobacterium tuberculosis; assay: Antitubercular activity against Mycobacterium tuberculosis H37Rv at MIC after 24 hrs by broth microdilution method
Outline: (§2)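 M. tuberculosis H37Rv grown in Middlebrook 7H9 with 10% OADC, diluted to McFarland 1, 50 µl added to 150 µl fresh medium. Compounds from 2 mg/mL DMF stocks tested at 1, 10 and 100 µg/mL; DMF-only controls. 7 days at 37 °C, then 0.01% resazurin added with 24 h further incubation. MIC = lowest concentration preventing blue-to-pink change.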

[10] = test system: Mycobacterium tuberculosis; assay: Antitubercular activity against Mycobacterium tuberculosis H37Rv after 24 hrs by broth microdilution method; outline: as §2

Row | Compound | MIC (Klebsiella pneumoniae [1]) | diameter of the inhibition zone (DIZ) (Escherichia coli [2]) | diameter of the inhibition zone (DIZ) (Staphylococcus aureus [3]) | MIC (Pseudomonas aeruginosa [4]) | diameter of the inhibition zone (DIZ) (Klebsiella pneumoniae [5]) | MIC (Escherichia coli [6]) | diameter of the inhibition zone (DIZ) (Pseudomonas aeruginosa [7]) | MIC (Staphylococcus aureus [8]) | inhibition (INH) [9] | MIC [10]
1 | Fc1cccc(-c2nc3ccccc3c3oc(NCCc4ccccc4)nc23)c1 | 50 µg/mL (≈ 130 µM) | <10 mm | <10 mm | 50 µg/mL (≈ 130 µM) | <10 mm | 50 µg/mL (≈ 130 µM) | <10 mm | 50 µg/mL (≈ 130 µM) | 0% | > 100 µg/mL
2 | COc1ccccc1Nc1nc2c(-c3ccc(F)cc3)nc3ccccc3c2o1 | 6.25 µg/mL (≈ 16.2 µM) | 27 mm | 22 mm | 6.25 µg/mL (≈ 16.2 µM) | 23 mm | 6.25 µg/mL (≈ 16.2 µM) | 19 mm | 6.25 µg/mL (≈ 16.2 µM) | 99% | 1 µg/mL (≈ 2.59 µM)
3 | Fc1ccc(-c2nc3ccccc3c3oc(NCc4ccccc4)nc23)cc1 | 6.25 µg/mL (≈ 16.9 µM) | 24 mm | 21 mm | 6.25 µg/mL (≈ 16.9 µM) | 19 mm | 6.25 µg/mL (≈ 16.9 µM) | 24 mm | 6.25 µg/mL (≈ 16.9 µM) | 95% | 10 µg/mL (≈ 27.1 µM)
4 | CCCCCNc1nc2c(-c3ccc(F)cc3)nc3ccccc3c2o1 | 50 µg/mL (≈ 143 µM) | <10 mm | <10 mm | 50 µg/mL (≈ 143 µM) | <10 mm | 50 µg/mL (≈ 143 µM) | <10 mm | 50 µg/mL (≈ 143 µM) | 0% | > 100 µg/mL
5 | Fc1ccc(-c2nc3ccccc3c3oc(Nc4cccc(Cl)c4)nc23)cc1 | 6.25 µg/mL (≈ 16 µM) | 26 mm | 22 mm | 6.25 µg/mL (≈ 16 µM) | 21 mm | 6.25 µg/mL (≈ 16 µM) | 24 mm | 6.25 µg/mL (≈ 16 µM) | 99% | 1 µg/mL (≈ 2.57 µM)
6 | Cc1cc(C)cc(Nc2nc3c(-c4ccc(F)cc4)nc4ccccc4c3o2)c1 | 12.5 µg/mL (≈ 32.6 µM) | 24 mm | 11 mm | 12.5 µg/mL (≈ 32.6 µM) | 12 mm | 6.25 µg/mL (≈ 16.3 µM) | 14 mm | 12.5 µg/mL (≈ 32.6 µM) | 95% | 10 µg/mL (≈ 26.1 µM)
7 | Fc1ccc(Nc2nc3c(-c4ccc(F)cc4)nc4ccccc4c3o2)cc1 | 6.25 µg/mL (≈ 16.7 µM) | 28 mm | 20 mm | 6.25 µg/mL (≈ 16.7 µM) | 20 mm | 6.25 µg/mL (≈ 16.7 µM) | 22 mm | 6.25 µg/mL (≈ 16.7 µM) | 99% | 1 µg/mL (≈ 2.68 µM)
